Laboratory results taken from ChEMBL document CHEMBL2034874, “5-acetyl-2-arylbenzimidazoles as antiviral agents. Part 4” (Eur J Med Chem, 2012).

Columns and labels:
[1] = Cytotoxicity against human MT4 cells after 96 hrs by MTT assay; assay type: cell-based
How it was run: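 Exponentially growing MT-4 cells seeded at 1×10^5 cells/mL in RPMI-1640 with 10% FBS and incubated with serial compound dilutions at 37 °C and 5% CO2. Viability measured by MTT after 96 h. CC50 by linear regression against untreated controls.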

[2] = tested on: Human immunodeficiency virus 1; experiment: Antiviral activity against HIV1 3B infected in human MT4 cells assessed as inhibition of virus-induced cytopathogenicity after 4 days by MTT assay; assay type: functional, organism-based; conditions: Human immunodeficiency virus 1, 3B, MT4, 96 h
How it was run: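 MT-4 cells (1×10^4/well) in RPMI with serial compound dilutions, infected with HIV-1 IIIB at 100 CCID50 (m.o.i. 0.01). Viability measured by MTT after 4 days at 37 °C. EC50 for 50% protection from cytopathogenicity obtained by linear regression against untreated controls.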

[3] = Cytotoxicity against MDBK cells after 48 to 96 hrs by MTT assay; assay type: cell-based, Bos taurus; conditions: cattle
How it was run: (§1)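 Mock-infected MDBK (6×10^5 cells/mL, MEM-E with 10% horse serum) or BHK (1×10^6 cells/mL, MEM-E with 10% FBS) cells incubated with serial compound dilutions at 37 °C and 5% CO2. Viability measured by MTT after 48–96 h. CC50 by linear regression against untreated controls.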

[4] = Antiviral activity against BVDV1 NADL ATCC VR-534 infected in MDBK cells assessed as inhibition of virus-induced cytopathogenicity after 3 to 4 days by MTT assay; assay type: functional, cell-based, Bovine viral diarrhea virus 1-NADL; conditions: Bovine viral diarrhea virus isolates and strains, ATCC VR-534, MDBK
How it was run: (§2)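 BHK (5×10^4/well) or MDBK (3×10^4/well) cells grown to confluent monolayers overnight, infected at m.o.i. 0.01 in maintenance MEM-Earl with 0.5% inactivated FBS. Serially diluted compounds added after 1 h. Viability read by MTT after 3–4 days at 37 °C. Values are expressed as % of untreated controls, and EC50 is derived by linear regression. Duplicate samples.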

[5] = Cytotoxicity against BHK21 cells by MTT assay; assay type: cell-based, Mesocricetus auratus; conditions: hamster, BHK-21 cells; how it was run: as §1
Yellow fever virus = experiment: Antiviral activity against Yellow fever virus 17D infected in BHK21 cells assessed as inhibition of virus-induced cytopathogenicity after 3 to 4 days by MTT assay; assay type: functional, cell-based; conditions: BHK-21
[6] = Cytotoxicity against african green monkey Vero 76 cells after 48 to 96 hrs by MTT assay; assay type: cell-based; conditions: chlorocebus sabaeus
Coxsackievirus B5 = experiment: Antiviral activity against Coxsackie virus type B5 Ohio-1 ATCC VR-29 infected in african green monkey Vero-76 cells assessed as reduction in viral plaque after 3 days by crystal violet staining; assay type: functional, organism-based; conditions: Enterovirus B, Ohio-1 ATCC VR-29, Vero 76, 72 h
How it was run: (§3)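 Vero-76 monolayers (2×10^5 cells/well) infected for 2 h at 50–100 PFU/well. Unadsorbed virus removed. D-MEM with 1% inactivated FBS, 0.75% methylcellulose and serial compound dilutions added. Incubation at 37 °C for 3 days (CVB-5, HSV-1) or 5 days (RSV). Fixed and stained with 50% ethanol/0.8% crystal violet, then plaques counted. EC50 by linear regression versus untreated controls.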

Poliovirus 1 = experiment: Antiviral activity against Polio virus type 1 strain sabin ATCC VR-1562 infected in african green monkey Vero-76 cells assessed as reduction in viral plaque after 2 days by crystal violet staining; assay type: functional, cell-based, Human poliovirus 1 strain Sabin; conditions: Enterovirus C, ATCC VR-1562, Vero 76, 48 h
Vaccinia virus = experiment: Antiviral activity against Vaccinia virus Elstree-Lister ATCC VR-1549 infected in african green monkey Vero-76 cells assessed as reduction in viral plaque after 3 days by crystal violet staining; assay type: functional, organism-based; conditions: Orthopoxvirus vaccinia, Elstree-Lister ATCC VR-1549, Vero 76, 72 h
[7] = tested on: Mammalian orthoreovirus 1; experiment: Antiviral activity against Reovirus 1 3651 ATCC VR-214 infected in BHK21 cells assessed as inhibition of virus-induced cytopathogenicity after 3 to 4 days by MTT assay; assay type: functional, organism-based; conditions: Mammalian orthoreovirus 1, 3651 ATCC VR-214, BHK-21; how it was run: as §2
[8] = Antiviral activity against Human respiratory syncytial virus A2 ATCC VR-1540 infected in african green monkey Vero-76 cells assessed as reduction in viral plaque after 5 days by crystal violet staining; assay type: functional, cell-based; conditions: ATCC VR-1540, Vero 76, 120 h; how it was run: as §3
[9] = tested on: Vesicular stomatitis Indiana virus; experiment: Antiviral activity against Vesicular stomatitis virus indiana ATCC VR-1540 infected in african green monkey Vero-76 cells assessed as reduction in viral plaque after 2 days by crystal violet staining; assay type: functional, organism-based; conditions: ATCC VR-1540, Vero 76, 48 h
Human alphaherpesvirus 1 = experiment: Antiviral activity against Herpes simplex virus type 1 KOS ATCC VR-1493 infected in african green monkey Vero-76 cells assessed as reduction in viral plaque after 3 days by crystal violet staining; assay type: functional, organism-based; conditions: Human alphaherpesvirus 1, KOS ATCC VR1493, Vero 76, 72 h; how it was run: as §3

Row | SMILES | CC50 at 96 h [1] | EC50 [2] | CC50 [3] | EC50 [4] | CC50 [5] | EC50 (Yellow fever virus) | CC50 [6] | EC50 (Coxsackievirus B5) | EC50 (Poliovirus 1) | EC50 (Vaccinia virus) | EC50 [7] | EC50 [8] | EC50 [9] | EC50 (Human alphaherpesvirus 1)
1 | COc1ccc(-c2nc3cc(C(C)=O)ccc3[nH]2)c(OC)c1 | 50 µM | > 50 µM | 73 µM | 21 µM | 50 µM | > 50 µM | > 100 µM | > 100 µM | > 100 µM | > 100 µM |  |  |  | 
2 | COc1ccc(-c2nc3cc(C(C)=O)ccc3[nH]2)c(OC)c1OC | > 100 µM | > 100 µM | > 100 µM | > 100 µM | > 100 µM | > 100 µM | > 100 µM | > 100 µM | > 100 µM | > 100 µM | > 100 µM | > 100 µM | > 100 µM | > 100 µM
3 | COc1ccc(-c2nc3cc(C(C)=O)ccc3[nH]2)cc1 | 24 µM | > 24 µM | 58 µM | > 58 µM | 40 µM | > 40 µM | > 100 µM | > 100 µM | > 100 µM | > 100 µM |  |  |  | 
4 | COc1ccc(-c2nc3cc(C(C)O)ccc3[nH]2)cc1 (stereo unspecified) | ≥ 100 µM | > 100 µM | > 100 µM | > 100 µM | > 100 µM | > 100 µM | > 100 µM | > 100 µM | > 100 µM | > 100 µM | > 100 µM | > 100 µM | > 100 µM | > 100 µM
5 | COc1ccc(-c2nc3cc(C(C)O)ccc3[nH]2)c(OC)c1OC (stereo unspecified) | 79 µM | > 79 µM | 60 µM | > 60 µM | 60 µM | > 60 µM | ≥ 100 µM | > 100 µM | > 100 µM | > 100 µM | > 100 µM | > 100 µM |  | > 100 µM
6 | COc1ccc(-c2nc3cc(/C(C)=N/O)ccc3[nH]2)c(OC)c1OC | 51 µM | > 51 µM | > 100 µM | > 100 µM | > 100 µM | > 100 µM | > 100 µM | > 100 µM | > 100 µM | > 100 µM | > 100 µM |  |  | > 100 µM
7 | COc1ccc(-c2nc3cc(/C(C)=N/NC(N)=O)ccc3[nH]2)c(OC)c1 | 21 µM | ≥ 21 µM | > 100 µM | 2.55 µM | ≥ 100 µM | > 100 µM | 80 µM | > 80 µM | > 80 µM | 80 µM | > 100 µM |  | > 80 µM | 
8 | C/C(=N\NC(N)=S)c1ccc2[nH]c(-c3ccccc3)nc2c1 | ≥ 100 µM | > 100 µM | 32 µM | 3.8 µM | 32 µM | > 32 µM | > 100 µM | > 100 µM | > 100 µM |  | > 32 µM | > 100 µM | > 100 µM | 
9 | C/C(=N\NC(N)=S)c1ccc2[nH]c(-c3ccc(Cl)cc3)nc2c1 | 2 µM | > 2 µM | > 100 µM | 0.85 µM | > 100 µM | > 100 µM | > 100 µM | > 100 µM | > 100 µM | > 100 µM | > 100 µM |  | > 100 µM | 
10 | C/C(=N\NC(N)=S)c1ccc2[nH]c(-c3ccc(C(F)(F)F)cc3)nc2c1 | 2 µM | > 2 µM | 5 µM | > 1.8 µM | 5 µM | > 5 µM | 22 µM | > 22 µM | > 22 µM |  |  |  |  | 
11 | COc1ccc(-c2nc3cc(/C(C)=N/NC(N)=S)ccc3[nH]2)cc1 | 5 µM | > 5 µM | 13 µM | 1.85 µM | 13 µM | > 13 µM | > 100 µM | > 100 µM | > 100 µM | > 100 µM | > 13 µM |  | > 100 µM | 
12 | COc1ccc(-c2nc3cc(/C(C)=N/NC(N)=O)ccc3n2C2CCCCC2)c(OC)c1 | 23 µM | > 23 µM | 36 µM | 22 µM | 19 µM | > 19 µM | 20 µM | > 20 µM | > 20 µM | > 20 µM |  |  |  | > 20 µM
13 | CC(=O)c1ccc2c(c1)nc(-c1ccoc1)n2C1CCCCC1 | 63 µM | > 63 µM | > 100 µM | > 100 µM | 77 µM | > 77 µM | 80 µM | > 80 µM | > 80 µM | > 80 µM |  |  |  | > 80 µM
14 | CC(=O)c1ccc2c(c1)nc(-c1ccccn1)n2C1CCCCC1 | 70 µM | > 70 µM | > 100 µM | > 100 µM | ≥ 100 µM | > 100 µM | > 90 µM | > 90 µM | > 90 µM | > 90 µM |  |  | > 90 µM | > 90 µM
15 | CC(=O)c1ccc2[nH]c(-c3ccoc3)nc2c1 | > 100 µM | > 100 µM | ≥ 100 µM | 22 µM | 98 µM | > 98 µM | > 100 µM | > 100 µM | > 100 µM | > 100 µM |  |  | > 100 µM | > 100 µM
16 | CC(=O)c1ccc2[nH]c(C3CCCCC3)nc2c1 | > 100 µM | > 100 µM | > 100 µM | > 100 µM | > 100 µM | > 100 µM | > 100 µM | 47 µM | > 100 µM | > 100 µM | > 100 µM |  | > 100 µM | > 100 µM
17 | COc1ccc(-c2nc3cc(/C(C)=N/NC(N)=S)ccc3n2C2CCCCC2)cc1 | 39 µM | > 39 µM | 32 µM | 7 µM |  |  | 40 µM | > 40 µM | > 40 µM | > 40 µM |  | > 40 µM | > 40 µM | > 40 µM
18 | C/C(=N\NC(N)=S)c1ccc2c(c1)nc(-c1ccoc1)n2C1CCCCC1 | 21 µM | > 21 µM | > 100 µM | > 100 µM | > 100 µM | > 100 µM | 25 µM | > 25 µM | > 25 µM | > 25 µM |  |  | > 25 µM | > 25 µM
19 | C/C(=N\NC(N)=S)c1ccc2c(c1)nc(-c1ccccn1)n2C1CCCCC1 | 23 µM | > 23 µM | 41 µM | 26 µM | 24 µM | > 24 µM | 20 µM | > 20 µM | > 20 µM | > 20 µM |  |  | > 20 µM | > 20 µM
20 | C/C(=N\NC(N)=S)c1ccc2[nH]c(C3CCCCC3)nc2c1 | 48 µM | > 48 µM | > 100 µM | 16 µM | 24 µM | > 24 µM | > 100 µM | > 100 µM | > 100 µM | > 100 µM |  | > 100 µM | > 100 µM | 
